Assay results taken from ChEMBL document CHEMBL5331087, “Targeted AURKA degradation: Towards new therapeutic agents for neuroblastoma” (Eur J Med Chem, 2023).
Activity calls are given as the source filed them. The rule behind the calls is not given here.

Assays:
SK-N-AS [1] = assay: Antiproliferative activity against human SK-N-AS cells assessed as reduction in cell viability incubated for 48 hrs; format: functional, cell-based; conditions: Homo sapiens, SK-N-AS, 48 h; read-out: IC50
Summary of the method: (§1)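 Cells were grown in RPMI 1640 with 10% FCS and 2 mM L-glutamine. Seeding was 4500 cells/well for NGP, IMR-32 and N206, and 2100 cells/well for SK-N-AS, with adherence overnight. Compound was dispensed over a concentration range in triplicate. Confluence was imaged live for 48 h and normalised to the DMSO control. Absolute IC50 came from a four-parameter variable-slope fit (n = 4).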

[2] = target: T1, N-myc proto-oncogene protein (Homo sapiens) (UniProt P04198); assay: Induction of MYCN degradation in human NGP cells at 500 nM by Western blot analysis; format: cell-based; conditions: time <= 72.0 hrs
T1 sequence (whole entry): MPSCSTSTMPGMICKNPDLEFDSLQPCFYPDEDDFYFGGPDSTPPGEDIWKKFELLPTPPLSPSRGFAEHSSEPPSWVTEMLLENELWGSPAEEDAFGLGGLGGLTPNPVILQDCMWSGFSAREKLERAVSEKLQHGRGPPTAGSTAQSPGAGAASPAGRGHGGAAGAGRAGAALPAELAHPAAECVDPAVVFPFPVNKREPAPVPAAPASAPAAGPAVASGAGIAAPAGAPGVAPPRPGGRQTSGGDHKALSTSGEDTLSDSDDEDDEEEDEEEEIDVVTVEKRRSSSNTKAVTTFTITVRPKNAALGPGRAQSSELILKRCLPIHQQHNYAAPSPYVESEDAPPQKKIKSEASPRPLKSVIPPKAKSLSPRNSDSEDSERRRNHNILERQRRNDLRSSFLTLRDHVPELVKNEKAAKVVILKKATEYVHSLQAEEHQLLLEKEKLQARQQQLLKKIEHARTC
Summary of the method: (§2)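 NGP cells were treated with 500 nM compound and harvested at 0, 1, 3, 6, 24, 48 and 72 h. RIPA lysates (35 µg) were run on 10% SDS-PAGE and blotted to nitrocellulose. AURKA and MYCN were probed with vinculin as loading control and quantified by densitometry. Values are percent remaining relative to the DMSO control at each timepoint (n = 3).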

NGP [3] = assay: Induction of apoptosis in human NGP cells assessed as increase in caspase3/7 level at 10 nM incubated for 24 hrs; format: functional, cell-based
Summary of the method: (§3)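 NGP cells were seeded at 25,000 cells/well and allowed to adhere overnight. Compound was dispensed in triplicate with DMSO matched. At 24 h, cell-occupied area was imaged live, then a Caspase-Glo 3/7 assay was run using 50 µL reagent per well. Signal is expressed per cell-occupied area.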

[4] = target: T2, Protein cereblon/Aurora kinase A (Homo sapiens) (UniProt O14965+Q96SW2); assay: PROTAC activity at AURKA/CRBN in human NGP cells assessed as increase in pRPA32 level at 10 to 1000 nM measured for 24 hrs by immunoblotting analysis; format: cell-based; conditions: dose 10-1000 nM
[5] = Growth inhibition of patient derived NB059 Neuroblastoma organoid assessed as reduction in viability incubated for […] by CellTiter Glo 3D assay relative to control; format: functional; conditions: Homo sapiens
IMR-32 [6] = assay: Antiproliferative activity against human IMR-32 cells assessed as reduction in cell viability incubated for 48 hrs; format: functional, cell-based; conditions: IMR-32, 48 h; summary of the method: as §1
[7] = target: T2, Protein cereblon/Aurora kinase A (Homo sapiens); assay: PROTAC activity at AURKA/CRBN in human NGP cells assessed as increase in H2AX phosphorylation at 10 to 1000 nM measured for 24 hrs by immunoblotting analysis; format: cell-based; conditions: dose 10-1000 nM
[8] = target: T2, Protein cereblon/Aurora kinase A (Homo sapiens); assay: PROTAC activity at AURKA/CRBN in human NGP cells assessed as AURKA degradation at 10 to 1000 nM measured for 24 hrs in presence of thalidomide by Western blot analysis; format: cell-based; conditions: dose 10-1000 nM
[9] = target: T1, N-myc proto-oncogene protein (Homo sapiens); assay: Induction of MYCN degradation in human NGP cells incubated for 24 hrs by immunoblotting analysis; format: cell-based; conditions: dose 10-1000 nM
[10] = target: T2, Protein cereblon/Aurora kinase A (Homo sapiens); assay: PROTAC activity at AURKA/CRBN in human NGP cells assessed as AURKA degradation at 10 to 1000 nM measured for 24 hrs by immunoblotting analysis; format: cell-based; conditions: dose 10-1000 nM
Summary of the method: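 NGP cells were seeded at about 2×10^6 per flask, adhered for 48 h, and were then treated for 24 h with DMSO matched. Lysis was in RIPA with protease/phosphatase inhibitors. AURKA was quantified by capillary Simple Western with peak areas normalised to vinculin. Fold change is relative to DMSO (mean ± SD, n = 3).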

[11] = target: T1, N-myc proto-oncogene protein (Homo sapiens); assay: Induction of MYCN degradation in human NGP cells at 500 nM measured for 72 hrs by Western blot analysis relative to control; format: cell-based; summary of the method: as §2
NGP [12] = assay: Induction of apoptosis in human NGP cells assessed as increase in caspase3/7 level at 1000 nM incubated for 24 hrs; format: functional, cell-based; summary of the method: as §3
IMR-32 [13] = assay: Antiproliferative activity against human IMR-32 cells assessed as reduction in cell viability incubated for 48 hrs relative to control; format: functional
Summary of the method: (§4)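 Cells grown in RPMI 1640 with 10% fetal calf serum, 2 mM L-glutamine and penicillin/streptomycin at 37 °C, 5% CO2. Seeded at 4500 (IMR-32) or 2100 (SK-N-AS) cells/well in 384-well plates and left to adhere overnight. Concentration range dispensed in triplicate. Confluence tracked by IncuCyte live-cell imaging, and 48h values normalized to DMSO. Absolute IC50 taken from a four-parameter variable-slope fit (n = 4).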

[14] = Growth inhibition of patient derived NB067 Neuroblastoma organoid assessed as reduction in viability […] by CellTiter Glo 3D assay; format: functional, tissue-based; conditions: Homo sapiens
Summary of the method: (§5)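 Patient-derived organoids were dissociated to single cells with Accutase and seeded in NB organoid medium at 5000 (000GKX), 20000 (NB059), 5000 (NB067) or 3000 (NB139) cells/well. Compound was added after 24 h over a concentration range in triplicate, with DMSO matched. Incubation was 120 h at 37 °C and 5% CO2. Viability was read by CellTiter-Glo 3D, and absolute IC50 derived (n = 1).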

[15] = Antiproliferative activity against human NGP cells assessed as reduction in cell viability incubated for 48 hrs; format: functional, cell-based; summary of the method: as §1
[16] = Growth inhibition of patient derived 000GKX Neuroblastoma organoid assessed as reduction in viability incubated for […] by CellTiter Glo 3D assay relative to control; format: functional; conditions: Homo sapiens
[17] = Growth inhibition of patient derived NB139 Neuroblastoma organoid assessed as reduction in viability incubated for […] by CellTiter Glo 3D assay relative to control; format: functional; conditions: Homo sapiens
[18] = target: T2, Protein cereblon/Aurora kinase A (Homo sapiens); assay: PROTAC activity at AURKA/CRBN in human NGP cells assessed as AURKA degradation at 100 nM measured for 3 hrs by shotgun proteome profiling relative to control
SK-N-AS [19] = assay: Antiproliferative activity against human SK-N-AS cells assessed as reduction in cell viability incubated for 48 hrs relative to control; format: functional; summary of the method: as §4
[20] = target: T2, Protein cereblon/Aurora kinase A (Homo sapiens); assay: PROTAC activity at AURKA/CRBN in human NGP cells assessed as increase in pCHK1 level at 10 to 1000 nM measured for 24 hrs by immunoblotting analysis; format: cell-based; conditions: dose 10-1000 nM
[21] = Growth inhibition of patient derived NB139 Neuroblastoma organoid assessed as reduction in viability […] by CellTiter Glo 3D assay; format: functional, tissue-based; conditions: Homo sapiens; summary of the method: as §5

T2 sequence (O14965 whole entry, looked up): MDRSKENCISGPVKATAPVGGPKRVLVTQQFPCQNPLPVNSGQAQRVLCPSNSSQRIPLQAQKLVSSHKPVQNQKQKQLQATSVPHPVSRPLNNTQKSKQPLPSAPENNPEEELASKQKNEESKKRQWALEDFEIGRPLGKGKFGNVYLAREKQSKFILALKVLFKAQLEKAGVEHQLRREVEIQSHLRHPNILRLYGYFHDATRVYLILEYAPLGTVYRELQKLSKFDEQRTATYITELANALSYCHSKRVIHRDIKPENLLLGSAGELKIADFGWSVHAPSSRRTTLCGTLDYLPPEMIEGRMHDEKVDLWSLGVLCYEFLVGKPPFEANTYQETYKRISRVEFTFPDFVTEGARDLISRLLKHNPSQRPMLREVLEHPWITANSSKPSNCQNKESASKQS
T2 sequence (Q96SW2 whole entry, looked up): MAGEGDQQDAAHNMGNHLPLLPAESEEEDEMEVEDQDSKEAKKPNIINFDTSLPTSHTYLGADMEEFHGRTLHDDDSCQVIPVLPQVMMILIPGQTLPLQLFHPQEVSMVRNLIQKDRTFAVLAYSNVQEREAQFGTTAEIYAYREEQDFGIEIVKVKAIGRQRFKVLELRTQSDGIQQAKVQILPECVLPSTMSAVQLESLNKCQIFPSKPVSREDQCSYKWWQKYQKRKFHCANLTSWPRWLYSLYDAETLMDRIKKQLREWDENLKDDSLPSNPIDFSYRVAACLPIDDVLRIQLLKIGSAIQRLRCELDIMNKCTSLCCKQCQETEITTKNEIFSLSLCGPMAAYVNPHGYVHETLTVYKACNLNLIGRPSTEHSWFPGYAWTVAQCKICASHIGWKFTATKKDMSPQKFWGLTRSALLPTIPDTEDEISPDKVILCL

- IC50 (SK-N-AS [1]): 6690 nM
- Activity [2]: Dose-Dependent Effect
- Activity [4]: Active
- Activity [7]: Active
- Activity [8]: inactive
- Activity [9]: Dose-Dependent Effect
- Activity [10]: Active
- Activity [11]: 73%
- Activity [18]: Active
- Activity [20]: Active
Compound: O=C1CCC(N2C(=O)c3cccc(OCCOCCOCCOCCNC(=O)[C@]4(Cc5cccc(Nc6nccs6)n5)CC[C@@H](Oc5cccc(Cl)c5F)CC4)c3C2=O)C(=O)N1 (stereo partly specified)
- Activity (NGP [3]): Active
- Emax [5]: 80.2%
- IC50 (IMR-32 [6]): 21.5 nM
- Activity (NGP [12]): Active
- Emax (IMR-32 [13]): 14.1%
- IC50 [14]: 26.4 nM
- IC50 [15]: 31.9 nM
- Emax [16]: 38.2%
- Emax [17]: 37.8%
- Emax (SK-N-AS [19]): 45%
- IC50 [21]: 131 nM
